ChEMBL document CHEMBL3808325, “Discovery and Optimization of Macrocyclic Quinoxaline-pyrrolo-dihydropiperidinones as Potent Pim-1/2 Kinase Inhibitors” (ACS Med Chem Lett, 2016)
In brackets after ≈: the same amount, converted by molar mass.

How the values were obtained:
[1] = Equilibrium solubility of compound in PBS by HPLC analysis; type: physicochemical
[2] = molecular target: Serine/threonine-protein kinase pim-2 (Homo sapiens, UniProt Q9P1W9); assay: Inhibition of human full-length Pim2 expressed in Escherichia coli assessed as phosphorylation of biotinylated BAD peptide at Ser 112 preincubated for 30 mins followed by substrate addition measured after 1 hr by HTRF assay
Sequence of Serine/threonine-protein kinase pim-2 (Q9P1W9 whole entry): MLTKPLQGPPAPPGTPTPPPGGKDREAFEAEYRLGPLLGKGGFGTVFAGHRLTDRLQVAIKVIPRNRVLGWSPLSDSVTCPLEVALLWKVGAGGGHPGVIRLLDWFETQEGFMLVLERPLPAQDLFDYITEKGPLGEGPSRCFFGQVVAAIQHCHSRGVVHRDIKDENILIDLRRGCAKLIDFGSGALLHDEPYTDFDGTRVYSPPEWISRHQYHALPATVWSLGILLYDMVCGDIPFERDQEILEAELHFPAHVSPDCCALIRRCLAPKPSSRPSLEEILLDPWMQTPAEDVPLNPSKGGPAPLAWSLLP
Outline: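 Cell-free kinase assay using recombinant Pim-1 or Pim-2. Read-out is phosphorylation of a short BAD peptide sequence spanning Ser-112.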

[3] = molecular target: Serine/threonine-protein kinase PIM (Homo sapiens, UniProt P11309+Q9P1W9+Q86V86); assay: Inhibition of Pim1/2 in human KMS-12-BM cells assessed as phosphorylation of full-length BAD protein at Ser-112 incubated for 110 mins by flow cytometric analysis in presence of 20% FBS; type: cell-based
Outline: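 Cell assay in KMS-12-BM, a multiple myeloma line with relatively high endogenous Pim-1/2. Pim-dependent phosphorylation of full-length endogenous BAD at Ser-112 measured.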

[4] = molecular target: Serine/threonine-protein kinase pim-1 (Homo sapiens, UniProt P11309); assay: Inhibition of human full-length Pim1 expressed in Escherichia coli assessed as phosphorylation of biotinylated BAD peptide at Ser-112 preincubated for 30 mins followed by substrate addition measured after 1 hr by HTRF assay
Sequence of Serine/threonine-protein kinase pim-1 (P11309 whole entry): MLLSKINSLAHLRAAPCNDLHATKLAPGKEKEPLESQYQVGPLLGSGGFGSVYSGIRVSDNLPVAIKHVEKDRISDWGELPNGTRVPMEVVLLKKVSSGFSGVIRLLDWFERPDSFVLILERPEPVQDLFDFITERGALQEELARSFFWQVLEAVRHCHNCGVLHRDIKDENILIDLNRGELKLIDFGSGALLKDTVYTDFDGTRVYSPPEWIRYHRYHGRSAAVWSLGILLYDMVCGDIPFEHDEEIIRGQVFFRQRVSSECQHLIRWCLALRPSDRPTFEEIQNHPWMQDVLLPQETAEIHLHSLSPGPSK

[5] = Clearance in Sprague-Dawley rat at 2 mg/kg, iv; type: ADME, organism-based; settings: in vivo
Outline: (§1)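 Pharmacokinetics in male Sprague–Dawley rats. Clearance also expressed as a percentage of liver blood flow. Oral bioavailability determined.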

[6] = Protein binding in rat assessed as as fraction unbound at 5 uM by rapid equilibrium dialysis method; type: ADME; settings: plasma
[7] = Volume of distribution at steady state in Sprague-Dawley rat at 2 mg/kg, iv; type: ADME, organism-based; settings: in vivo, read-out: Vdss; outline: as §1
[8] = Drug metabolism in human liver microsomes assessed as compound turnover at 1 uM incubated for 30 mins; type: ADME; settings: read-out: Drug metabolism
[9] = Oral bioavailability in Sprague-Dawley rat at 5 mg/kg; type: ADME, organism-based; settings: in vivo; outline: as §1
[10] = Apparent permeability in pig LLC-PK1 cells at 5 uM; type: ADME, cell-based, Sus scrofa
[11] = Half life in Sprague-Dawley rat at 2 mg/kg, iv; type: ADME, organism-based; settings: in vivo; outline: as §1
[12] = Drug metabolism in rat liver microsomes assessed as compound turnover at 1 uM incubated for 30 mins; type: ADME; settings: read-out: Drug metabolism
[13] = Volume of distribution at steady state in Sprague-Dawley rat at 1 mg/kg, iv; type: ADME, organism-based; settings: in vivo, read-out: Vdss; outline: as §1
[14] = Clearance in Sprague-Dawley rat at 1 mg/kg, iv; type: ADME, organism-based; settings: in vivo; outline: as §1
[15] = Half life in Sprague-Dawley rat at 1 mg/kg, iv; type: ADME, organism-based; settings: in vivo; outline: as §1

Row | Structure (SMILES) | solubility thermodynamic [1] [µM] | IC50 [2] [nM] | IC50 [3] [nM] | IC50 [4] [nM] | also measured
1 | Cc1nc2cccc3c2nc1NC[C@@H](C)CC[C@H]1CNC(=O)c2cc-3[nH]c21 | < 5 | 0.3 | 37 | 0.3 | –
2 | CCCCNc1nc2c(-c3cc4c([nH]3)CCNC4=O)cccc2nc1C | – | 2 | – | 3 | –
3 | Cc1nc2cccc3c2nc1NC[C@H](C)CC[C@H]1CNC(=O)c2cc-3[nH]c21 | < 5 | 0.4 | 25 | 0.5 | –
4 | Cc1nc2cccc3c2nc1N[C@@H](C)CCC[C@H]1CNC(=O)c2cc-3[nH]c21 | < 5 | 0.4 | 40 | 1 | –
5 | CCCNc1nc2c(-c3cc4c([nH]3)CCNC4=O)cccc2nc1C | – | 2 | – | – | –
6 | Cc1nc2cccc(-c3cc4c([nH]3)CCNC4=O)c2nc1Nc1ccccc1 | – | 2 | 184 | 3 | –
7 | Cc1nc2cccc3c2nc1N[C@H](C)CCC[C@H]1CNC(=O)c2cc-3[nH]c21 | < 5 | 0.2 | 37 | 0.1 | –

Second part, led by results:

Row | solubility thermodynamic [1] [µM] | IC50 [2] [nM] | IC50 [3] [nM] | IC50 [4] [nM] | Structure (SMILES) | also measured
8 | < 5 | 0.3 | 26 | 0.6 | Cc1nc2cccc3c2nc1N[C@@H](C)/C=C/C[C@H]1CNC(=O)c2cc-3[nH]c21 | –
9 | 23 (≈ 8.27 µg/mL) | 0.2 | 14 | 0.4 | C/C1=C/C[C@H]2CNC(=O)c3cc([nH]c32)-c2cccc3nc(C)c(nc23)NC1 | clearance [5]: 15.8 mL/min/kg; fraction unbound at 5 µM [6]: 0.016; Vd [7]: 1.8 L/kg; metabolised at 0.5 h, 1 µM [8]: 17%; bioavailability [9]: 17%; Papp at 5 µM [10]: 40 ×10⁻⁶ cm/s; half-life [11]: 6.1 h; metabolised at 0.5 h, 1 µM [12]: 42%
10 | 7 (≈ 2.43 µg/mL) | 0.05 | 20 | 0.07 | Cc1nc2cccc3c2nc1NCCCC[C@H]1CNC(=O)c2cc-3[nH]c21 | –
11 | 27 (≈ 9.7 µg/mL) | 0.08 | 16 | 0.1 | C/C1=C\C[C@H]2CNC(=O)c3cc([nH]c32)-c2cccc3nc(C)c(nc23)NC1 | Vd [13]: 3.1 L/kg; fraction unbound at 5 µM [6]: 0.0071; metabolised at 0.5 h, 1 µM [8]: 45%; bioavailability [9]: 35%; Papp at 5 µM [10]: 33 ×10⁻⁶ cm/s; clearance [14]: 40 mL/min/kg; half-life [15]: 2.8 h; metabolised at 0.5 h, 1 µM [12]: 45%
12 | – | 0.2 | 100 | 0.4 | Cc1nc2cccc3c2nc1NCCCC[C@@H]1CNC(=O)c2cc-3[nH]c21 | –
13 | < 5 | 0.07 | 21 | 0.06 | Cc1nc2cccc3c2nc1NC/C=C\C[C@H]1CNC(=O)c2cc-3[nH]c21 | –
14 | – | 1 | 370 | 2 | Cc1nc2cccc3c2nc1NC/C=C\C[C@@H]1CNC(=O)c2cc-3[nH]c21 | –
15 | < 5 | 0.05 | 20 | 0.3 | Cc1nc2cccc3c2nc1N[C@H](C)/C=C/C[C@H]1CNC(=O)c2cc-3[nH]c21 | –
16 | – | 1 | 880 | 1 | Cc1nc2cccc3c2nc1NC/C=C/C[C@@H]1CNC(=O)c2cc-3[nH]c21 | –
17 | < 5 | 0.5 | 106 | 1 | Cc1nc2cccc3c2nc1NC/C=C/C[C@H]1CNC(=O)c2cc-3[nH]c21 | –
